According to ChEMBL document CHEMBL4049448, “Development of a Potent Wound Healing Agent Based on the Liver Fluke Granulin Structural Fold” (J Med Chem, 2017):
Activity calls are given as the source filed them. No cut-off for these calls is given here. Positions of bridges follow the written chain, without caps; N, C: chain ends. Residues, ends and D or L forms follow the SMILES beside them.

Tests used:
Mus musculus = experiment: Wound healing activity in BALB/c mouse assessed as biopsy punch-induced wound closure at 56 pmol administered topically daily as 1.5% methyl cellulose gel for 4 days measured on day 4 post last dose relative to control; assay type: functional
Procedure, shortened: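 Female BALB/c mice, 11−12 weeks, 19−23 g, groups of 4−5. Under ip xylazine 16 mg/kg and ketamine 80 mg/kg, a 5 mm biopsy punch made a skin-deep scalp wound (~0.2 cm2). Betadine was applied first. Then 56 pmol in 50 μL 1.5% methylcellulose gel was applied daily, days 0−4. Healing at day 4 expressed relative to PBS vehicle.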

[1] = test system: H69 cholangiocyte cell line (Homo sapiens); experiment: Induction of human H69 cell growth at 400 nM after 5 to 6 days by real time cell proliferation assay relative to control
NCI-H69 [2] = experiment: Induction of human H69 cell growth up to 2 uM after 5 to 6 days by real time cell proliferation assay; assay type: functional, cell-based
Procedure, shortened: (§1)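 H69 SV40-transformed human cholangiocytes, seeded 1500 cells/well in complete media and grown overnight, then washed with PBS and held ≥6 h in low-nutrient medium (0.5% FCS, 1/20 growth factors). Single treatment added at 10× stock. Impedance cell index read hourly for 5−6 days and normalized to pre-treatment. Proliferation ratio taken at day 4 versus control (tropomyosin-derived 20-residue peptide for peptides; thioredoxin for recombinant protein). Two-Way ANOVA with Dunnett's correction.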

NCI-H69 [3] = experiment: Induction of human H69 cell growth at 32 nM after 5 to 6 days by real time cell proliferation assay relative to control; assay type: functional; procedure, shortened: as §1
NCI-H69 [4] = experiment: Induction of human H69 cell growth at 2 uM after 5 to 6 days by real time cell proliferation assay relative to control; assay type: functional; procedure, shortened: as §1
NCI-H69 [5] = experiment: Cytotoxicity against human H69 cells up to 2 uM after 5 to 6 days by real time cell proliferation assay; assay type: cell-based
NCI-H69 [6] = experiment: Induction of human H69 cell growth at 400 nM after 5 to 6 days by real time cell proliferation assay relative to control; assay type: functional; procedure, shortened: as §1

Compound | Activity (Mus musculus) | Activity [1] | Activity (NCI-H69 [2]) | Activity (NCI-H69 [3]) | Activity (NCI-H69 [4]) | Activity (NCI-H69 [5]) | Activity (NCI-H69 [6])
CSCC[C@H](NC(=O)[C@@H]1CCCN1C(=O)[C@H](C)NC(=O)[C@@H]1CSSC[C@@H]2NC(=O)[C@H]([C@@H](C)O)NC(=O)[C@H](Cc3ccc(O)cc3)NC(=O)[C@H](C(C)C)NC(=O)[C@@H]3CCCN3C(=O)[C@H](CC(=O)O)NC(=O)[C@@H]3CCCN3C(=O)[C@@H](NC(=O)[C@H](CO)NC(=O)[C@@H]3CCCN3C(=O)[C@H](CO)NC(=O)[C@@H](N)CCCNC(=N)N)CSSC[C@H](NC(=O)[C@H]([C@@H](C)O)NC(=O)[C@H](CCC(N)=O)NC(=O)CNC(=O)[C@@H]3CCCN3C(=O)[C@H](CCCNC(=N)N)NC2=O)C(=O)N[C@@H](C)C(=O)N[C@@H](CCCNC(=N)N)C(=O)NCC(=O)N[C@@H](CC(C)C)C(=O)N[C@@H](Cc2cnc[nH]2)C(=O)NCC(=O)N[C@@H](Cc2ccc(O)cc2)C(=O)NCC(=O)N1)C(=O)N[C@@H](CC(=O)O)C(=O)O (H-RSPSCPDPVYTCRPGQTCARGLHGYGCAPMD-OH; disulfide 5-18, 12-27) | 26 - 41% | inactive |  |  |  |  | 
CC[C@H](C)[C@H](NC(=O)[C@@H](N)C(C)C)C(=O)N[C@@H](Cc1cnc[nH]1)C(=O)N[C@H]1CSSC[C@@H]2NC(=O)[C@H]([C@@H](C)O)NC(=O)[C@H]([C@@H](C)O)NC(=O)CNC(=O)[C@H](CC(=O)O)NC(=O)[C@@H]3CCCN3C(=O)[C@H](CSSC[C@@H](C(=O)N[C@@H](C)C(=O)N3CCC[C@H]3C(=O)N[C@@H](Cc3ccccc3)C(=O)N[C@@H](CO)C(=O)O)NC(=O)[C@H](Cc3ccc(O)cc3)NC(=O)[C@H](Cc3c[nH]c4ccccc34)NC(=O)[C@H](C(C)C)NC(=O)CNC(=O)[C@H](Cc3ccc(O)cc3)NC(=O)[C@@H]3CCCN3C(=O)[C@H](CO)NC(=O)[C@H](CC(C)C)NC(=O)[C@H](C)NC2=O)NC(=O)[C@H]([C@@H](C)CC)NC(=O)[C@H]([C@@H](C)O)NC(=O)[C@H](C)NC(=O)[C@H](C)NC(=O)[C@H](CC(=O)O)NC1=O (H-VIHCDAATICPDGTTCALSPYGVWYCAPFS-OH; disulfide 4-16, 10-26) |  |  | inactive | 9% |  |  | 
CC(C)C[C@@H]1NC(=O)CNC(=O)[C@H](CCCNC(=N)N)NC(=O)[C@H](C)NC(=O)[C@@H]2CSSC[C@H](N)C(=O)N3CCC[C@H]3C(=O)N[C@@H](CC(=O)O)C(=O)N3CCC[C@H]3C(=O)N[C@@H](C(C)C)C(=O)N[C@@H](Cc3ccc(O)cc3)C(=O)N[C@@H]([C@@H](C)O)C(=O)N[C@@H](CSSC[C@@H](C(=O)O)NC(=O)CNC(=O)[C@H](Cc3ccc(O)cc3)NC(=O)CNC(=O)[C@H](Cc3cnc[nH]3)NC1=O)C(=O)N[C@@H](CCCNC(=N)N)C(=O)N1CCC[C@H]1C(=O)NCC(=O)N[C@@H](CCC(N)=O)C(=O)N[C@@H]([C@@H](C)O)C(=O)N2 (H-CPDPVYTCRPGQTCARGLHGYGC-OH; disulfide 1-14, 8-23) | 37 - 41% | inactive |  |  | 14 - 25% | Non-Toxic | 
CC[C@H](C)[C@H](NC(=O)[C@@H]1CCCN1C(=O)[C@H](CCC(N)=O)NC(=O)[C@H](CC(C)C)NC(=O)[C@@H](NC(=O)[C@H](CC(=O)O)NC(=O)[C@@H](N)CCSC)[C@@H](C)O)C(=O)N[C@@H](CCCNC(=N)N)C(=O)N[C@@H](CO)C(=O)N1CCC[C@H]1C(=O)N[C@@H](CO)C(=O)N[C@H]1CSSC[C@@H]2NC(=O)[C@H]([C@@H](C)O)NC(=O)[C@H](CCC(N)=O)NC(=O)CNC(=O)[C@@H]3CCCN3C(=O)[C@H](CCCNC(=N)N)NC(=O)[C@H](CSSC[C@@H](C(=O)N[C@@H](C)C(=O)O)NC(=O)CNC(=O)[C@H](Cc3ccc(O)cc3)NC(=O)CNC(=O)[C@H](Cc3cnc[nH]3)NC(=O)[C@H](CC(C)C)NC(=O)CNC(=O)[C@H](CCCNC(=N)N)NC(=O)[C@H](C)NC2=O)NC(=O)[C@H]([C@@H](C)O)NC(=O)[C@H](Cc2ccc(O)cc2)NC(=O)[C@H](C(C)C)NC(=O)[C@@H]2CCCN2C(=O)[C@H](CC(=O)O)NC(=O)[C@@H]2CCCN2C1=O (H-MDTLQPIRSPSCPDPVYTCRPGQTCARGLHGYGCA-OH; disulfide 12-25, 19-34) | 37 - 41% |  |  |  | 14 - 25% | Non-Toxic | 9%
